ChEMBL document CHEMBL1138652, “Chlorothiophenecarboxamides as P1 surrogates of inhibitors of blood coagulation factor Xa” (Bioorg Med Chem Lett, 2004)
In brackets after ≈: the same amount, converted by molar mass. One block for each compound: values may come before it.

Columns and labels:
Trypsin = Trypsin (Homo sapiens, UniProt P07477+P07478+P35030); assay: Inhibitory concentration against human trypsin activity; format: protein assay
How it was run: (§1)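 Human factor Xa, thrombin and trypsin were each monitored in vitro with a protease-specific chromogenic substrate. Inhibition was calculated from the ratio of optical density in drug-containing versus vehicle-containing assays.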

Prothrombin = Prothrombin (Homo sapiens, UniProt P00734); assay: Inhibitory concentration against human thrombin activity; how it was run: as §1
Coagulation factor X = Coagulation factor X (Homo sapiens, UniProt P00742); assay: Inhibitory concentration against human serine protease factor Xa; how it was run: as §1
Chain of Coagulation factor X (P00742 41-179 limits assumed): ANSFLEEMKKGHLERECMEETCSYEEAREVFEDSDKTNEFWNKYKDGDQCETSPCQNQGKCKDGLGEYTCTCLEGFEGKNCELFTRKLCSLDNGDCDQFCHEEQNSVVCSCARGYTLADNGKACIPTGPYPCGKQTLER
Chain of Coagulation factor X (P00742 235-488 limits assumed): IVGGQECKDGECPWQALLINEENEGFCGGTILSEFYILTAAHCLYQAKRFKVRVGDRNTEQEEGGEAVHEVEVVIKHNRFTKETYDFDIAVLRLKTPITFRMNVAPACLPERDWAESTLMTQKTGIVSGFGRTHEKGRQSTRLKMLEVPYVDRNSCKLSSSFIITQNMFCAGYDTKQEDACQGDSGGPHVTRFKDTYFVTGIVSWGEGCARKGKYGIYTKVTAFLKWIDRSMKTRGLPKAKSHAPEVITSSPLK

[1] = Solubility was determined; format: ADME; settings: human
How it was run: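 Shake-flask solubility was measured in phosphate buffer at pH 7 and 37 °C.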

[2] = Maximum absorbable dose of compound after administration at dose of 10 mg/kg was determined; format: ADME, organism-based; design: dose 10 mg/kg; settings: human
[3] = Maximum time taken for concentration of compound in plasma after peroral administration at dose of 0.5 mg/kg in male wistar rats was determined; format: ADME, organism-based; design: dose 0.5 mg/kg, route oral; settings: rat, po
How it was run: (§2)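 Pharmacokinetics were studied in male Wistar rats (N = 3), female Beagle dogs (N = 2) and female Cynomolgus monkeys (N = 2). Each animal received single intravenous and oral doses. Plasma concentration–time data gave Cmax, tmax, AUC, t1/2, CL, Vss and oral bioavailability.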

[4] = Maximum plasma concentration after peroral administration of compound at dose of 0.5 mg/kg in female monkeys was determined; format: ADME, organism-based; design: dose 0.5 mg/kg, route oral; settings: cercopithecidae, po; how it was run: as §2
[5] = Maximum time taken for concentration of compound in plasma after peroral administration at dose of 0.5 mg/kg in female dogs was determined; format: ADME, organism-based, Canis lupus familiaris; design: dose 0.5 mg/kg, route oral; settings: dog, po; how it was run: as §2
[6] = Area under curve concentration of compound after intravenous administration at dose of 0.2 mg/kg in female monkeys was determined; format: ADME, organism-based; design: dose 0.2 mg/kg, route intravenous; settings: cercopithecidae, in vivo; how it was run: as §2
[7] = Maximum plasma concentration after peroral administration of compound at dose of 0.5 mg/kg in male wistar rats was determined; format: ADME, organism-based; design: dose 0.5 mg/kg, route oral; settings: rat, po; how it was run: as §2
[8] = Area under curve concentration of compound at 6 hr after peroral administration at dose of 0.5 mg/kg in female dogs was determined; format: ADME, organism-based, Canis lupus familiaris; design: time < 6 hr, dose 0.5 mg/kg, route oral; settings: dog, in vivo, po; how it was run: as §2
[9] = Half life of compound after intravenous administration at dose of 0.2 mg/kg in female monkeys was determined; format: ADME, organism-based; design: dose 0.2 mg/kg, route intravenous; settings: cercopithecidae, in vivo; how it was run: as §2
[10] = Steady state volume of distribution of compound after intravenous administration at dose of […] was determined; format: ADME, organism-based, Canis lupus familiaris; design: route intravenous; settings: dog, in vivo, read-out: Vss; how it was run: as §2
[11] = Area under curve concentration of compound after intravenous administration at dose of 0.15 mg/kg in female dogs was determined; settings: dog, in vivo
[12] = Steady state volume of distribution of compound after intravenous administration at dose of 0.2 mg/kg in female monkeys was determined; format: ADME, organism-based; design: dose 0.2 mg/kg, route intravenous; settings: cercopithecidae, in vivo, read-out: Vss; how it was run: as §2
[13] = Area under curve concentration of compound at 6 hr after peroral administration at dose of 0.5 mg/kg in male wistar rats was determined; format: ADME, organism-based; design: time < 6 hr, dose 0.5 mg/kg, route oral; settings: rat, in vivo, po; how it was run: as §2
[14] = Half life of compound after intravenous administration at dose of 0.15 mg/kg in female dogs was determined; settings: dog, in vivo
[15] = Clearance of compound after intravenous administration at dose of 0.2 mg/kg in female monkeys was determined; format: ADME, organism-based; design: dose 0.2 mg/kg, route intravenous; settings: cercopithecidae, in vivo; how it was run: as §2
[16] = Clearance of compound after intravenous administration at dose of 0.2 mg/kg in male wistar rats was determined; format: ADME, organism-based; design: dose 0.2 mg/kg, route intravenous; settings: rat, in vivo; how it was run: as §2
[17] = Bioavailability of compound after peroral administration at dose of 0.5 mg/kg in male wistar rats was determined; format: ADME, organism-based; settings: rat, in vivo, po, read-out: Bioavailabiility; how it was run: as §2
[18] = Area under curve concentration of compound after intravenous administration at dose of 0.2 mg/kg in male wistar rats was determined; format: ADME, organism-based; design: dose 0.2 mg/kg, route intravenous; settings: rat, in vivo; how it was run: as §2
[19] = Steady state volume of distribution of compound after intravenous administration at dose of 0.2 mg/kg in male wistar rats was determined; format: ADME, organism-based; design: dose 0.2 mg/kg, route intravenous; settings: rat, in vivo, read-out: Vss; how it was run: as §2
[20] = Half life of compound after intravenous administration at dose of 0.2 mg/kg in male wistar rats was determined; format: ADME, organism-based; design: dose 0.2 mg/kg, route intravenous; settings: rat, in vivo; how it was run: as §2
[21] = Bioavailability of compound after peroral administration at dose of 0.5 mg/kg in female monkeys was determined; format: ADME, organism-based; settings: cercopithecidae, in vivo, po, read-out: Bioavailabiility; how it was run: as §2
[22] = Clearance of compound after intravenous administration at dose of 0.15 mg/kg in female dogs was determined; settings: dog, in vivo
[23] = Bioavailability of compound after peroral administration at dose of 0.5 mg/kg in female dogs was determined; format: ADME, organism-based, Canis lupus familiaris; settings: dog, in vivo, po, read-out: Bioavailabiility; how it was run: as §2
[24] = Area under curve concentration of compound at 6 hr after peroral administration at dose of 0.5 mg/kg in female monkeys was determined; format: ADME, organism-based; design: time < 6 hr, dose 0.5 mg/kg, route oral; settings: cercopithecidae, in vivo, po; how it was run: as §2
[25] = Maximum plasma concentration after peroral administration of compound at dose of 0.5 mg/kg in female dogs was determined; format: ADME, organism-based, Canis lupus familiaris; design: dose 0.5 mg/kg, route oral; settings: dog, po; how it was run: as §2
[26] = Maximum time taken for concentration of compound in plasma after peroral administration at dose of 0.5 mg/kg in female monkeys was determined; format: ADME, organism-based; design: dose 0.5 mg/kg, route oral; settings: cercopithecidae, po; how it was run: as §2

IC50 (Trypsin): > 10 µM
IC50 (Prothrombin): > 10 µM
Structure (SMILES): CCC[C@@H](NC(=O)Nc1ccc(Cl)cc1)C(=O)Nc1ccc(N2CCOCC2=O)cc1

IC50 (Prothrombin): > 10 µM
Structure (SMILES): O=C(CCc1ccc2nc(-c3ccc(Cl)s3)[nH]c2c1)Nc1ccc(N2CCOCC2=O)cc1F

IC50 (Trypsin): > 10 µM
IC50 (Coagulation factor X): 700 nM
IC50 (Prothrombin): > 10 µM
Structure (SMILES): O=C(CNC(=O)c1ccc(Cl)s1)Nc1ccc(N2CCOCC2=O)cc1

IC50 (Trypsin): > 10 µM
IC50 (Coagulation factor X): 9.5 nM
IC50 (Prothrombin): > 10 µM
Structure (SMILES): CCC[C@@H](NC(=O)c1ccc(Cl)s1)C(=O)Nc1ccc(N2CCOCC2=O)c(C)c1

IC50 (Trypsin): > 10 µM
IC50 (Coagulation factor X): 130 nM
IC50 (Prothrombin): > 10 µM
Structure (SMILES): CC(C)C[C@H](NC(=O)c1ccc(Cl)s1)C(=O)Nc1ccc(N2CCOCC2=O)cc1

IC50 (Trypsin): > 10 µM
IC50 (Coagulation factor X): 59 nM
IC50 (Prothrombin): > 10 µM
Structure (SMILES): C[C@@H](NC(=O)c1ccc(Cl)s1)C(=O)Nc1ccc(N2CCOCC2=O)cc1

IC50 (Coagulation factor X): 14 nM
Structure (SMILES): COC[C@@H](NC(=O)c1ccc(Cl)s1)C(=O)Nc1ccc(N2CCOCC2=O)c(C(F)(F)F)c1

IC50 (Trypsin): > 10 µM
IC50 (Coagulation factor X): 15 nM
IC50 (Prothrombin): > 10 µM
Structure (SMILES): CC(C)C[C@@H](NC(=O)c1ccc(Cl)s1)C(=O)Nc1ccc(N2CCOCC2=O)cc1

IC50 (Trypsin): > 10 µM
IC50 (Coagulation factor X): 10 nM
IC50 (Prothrombin): > 10 µM
Structure (SMILES): CCOC[C@@H](NC(=O)c1ccc(Cl)s1)C(=O)Nc1ccc(N2CCOCC2=O)c(C)c1

IC50 (Trypsin): > 10 µM
IC50 (Coagulation factor X): 13 nM
IC50 (Prothrombin): > 10 µM
Structure (SMILES): COC[C@@H](NC(=O)c1ccc(Cl)s1)C(=O)Nc1ccc(N2CCOCC2=O)c(Cl)c1

IC50 (Trypsin): > 10 µM
solubility [1]: 41 µg/mL (≈ 94.1 µM)
IC50 (Coagulation factor X): 11 nM
IC50 (Prothrombin): > 10 µM
MAD [2]: 6.5 mg/kg
Structure (SMILES): CC[C@@H](NC(=O)c1ccc(Cl)s1)C(=O)Nc1ccc(N2CCOCC2=O)c(C)c1

IC50 (Trypsin): > 10 µM
solubility [1]: 134 µg/mL (≈ 318 µM)
IC50 (Coagulation factor X): 15 nM
IC50 (Prothrombin): > 10 µM
MAD [2]: 2.8 mg/kg
Structure (SMILES): Cc1cc(NC(=O)[C@@H](C)NC(=O)c2ccc(Cl)s2)ccc1N1CCOCC1=O

IC50 (Trypsin): > 10 µM
IC50 (Coagulation factor X): 12 nM
IC50 (Prothrombin): > 10 µM
Structure (SMILES): CCC[C@@H](NC(=O)c1ccc(Cl)s1)C(=O)Nc1ccc(N2CCOCC2=O)cc1

IC50 (Trypsin): > 10 µM
IC50 (Coagulation factor X): 22 nM
IC50 (Prothrombin): > 10 µM
Structure (SMILES): COC[C@@H](NC(=O)c1ccc(Cl)s1)C(=O)Nc1ccc(N2CCOCC2=O)c(F)c1

IC50 (Trypsin): > 10 µM
IC50 (Coagulation factor X): 26 nM
IC50 (Prothrombin): > 10 µM
Structure (SMILES): O=C(N[C@H](C(=O)Nc1ccc(N2CCOCC2=O)cc1)c1ccccc1)c1ccc(Cl)s1

IC50 (Trypsin): > 10 µM
IC50 (Coagulation factor X): 66 nM
IC50 (Prothrombin): > 10 µM
Structure (SMILES): CC(C)[C@@H](NC(=O)c1ccc(Cl)s1)C(=O)Nc1ccc(N2CCOCC2=O)cc1

IC50 (Trypsin): > 10 µM
IC50 (Coagulation factor X): 16 nM
IC50 (Prothrombin): > 10 µM
Structure (SMILES): CC(C)C[C@@H](NC(=O)c1ccc(Cl)s1)C(=O)Nc1ccc(-n2ccccc2=O)cc1

solubility [1]: 1050 µg/mL (≈ 2130 µM)
IC50 (Coagulation factor X): 11 nM
MAD [2]: 22 mg/kg
Structure (SMILES): COCCOC[C@@H](NC(=O)c1ccc(Cl)s1)C(=O)Nc1ccc(N2CCOCC2=O)c(C)c1

IC50 (Trypsin): > 10 µM
IC50 (Coagulation factor X): 39 nM
IC50 (Prothrombin): > 10 µM
Structure (SMILES): CC(C)C[C@@H](NC(=O)c1ccc(Cl)s1)C(=O)Nc1ccc(-n2ccncc2=O)cc1

IC50 (Trypsin): > 10 µM
IC50 (Coagulation factor X): 20 nM
IC50 (Prothrombin): > 10 µM
Structure (SMILES): CC[C@@H](NC(=O)c1ccc(Cl)s1)C(=O)Nc1ccc(N2CCOCC2=O)cc1

IC50 (Trypsin): > 10 µM
IC50 (Coagulation factor X): 29 nM
IC50 (Prothrombin): > 10 µM
Structure (SMILES): O=C(N[C@@H](C(=O)Nc1ccc(N2CCOCC2=O)cc1)c1ccccc1)c1ccc(Cl)s1

IC50 (Trypsin): > 10 µM
solubility [1]: 520 µg/mL (≈ 1190 µM)
IC50 (Coagulation factor X): 29 nM
IC50 (Prothrombin): > 10 µM
MAD [2]: 11 mg/kg
Structure (SMILES): Cc1cc(NC(=O)[C@@H](CO)NC(=O)c2ccc(Cl)s2)ccc1N1CCOCC1=O

Tmax [3]: 2.5 h
Cmax [4]: 270 ng/mL
IC50 (Trypsin): > 10 µM
Tmax [5]: 30 min
solubility [1]: 510 µg/mL (≈ 1130 µM)
AUC [6]: 803 ng·h/mL
Cmax [7]: 92 ng/mL
AUC [8]: 211 ng·h/mL
half-life [9]: 138 min
IC50 (Prothrombin): > 10 µM
Vd [10]: 0.86 L/kg
AUC [11]: 117 ng·h/mL
Vd [12]: 0.81 L/kg
AUC [13]: 271 ng·h/mL
half-life [14]: 34.2 min
MAD [2]: 11 mg/kg
clearance [15]: 4.17 mL/min/kg
clearance [16]: 15.7 mL/min/kg
bioavailability [17]: ~60%
AUC [18]: 212 ng·h/mL
Vd [19]: 1.6 L/kg
half-life [20]: 66 min
bioavailability [21]: ~80%
clearance [22]: 21.7 mL/min/kg
bioavailability [23]: ~60%
AUC [24]: 1100 ng·h/mL
Cmax [25]: 161 ng/mL
Tmax [26]: 30 min
Structure (SMILES): COC[C@@H](NC(=O)c1ccc(Cl)s1)C(=O)Nc1ccc(N2CCOCC2=O)c(C)c1

IC50 (Trypsin): > 10 µM
solubility [1]: 92 µg/mL (≈ 192 µM)
IC50 (Coagulation factor X): 12 nM
IC50 (Prothrombin): > 10 µM
MAD [2]: 1.9 mg/kg
Structure (SMILES): CCCOC[C@@H](NC(=O)c1ccc(Cl)s1)C(=O)Nc1ccc(N2CCOCC2=O)c(C)c1

IC50 (Trypsin): > 10 µM
solubility [1]: 29 µg/mL (≈ 62.5 µM)
IC50 (Coagulation factor X): 7.2 nM
IC50 (Prothrombin): > 10 µM
MAD [2]: 0.6 mg/kg
Structure (SMILES): Cc1cc(NC(=O)[C@@H](CC(C)C)NC(=O)c2ccc(Cl)s2)ccc1N1CCOCC1=O
